Bioassay records as filed in PubChem BioAssay.
Shown are actives, neighbours in structure and some others; about 1.9% of the full set was active somewhere.
Hck-Nef inh: blocks Nef-activated human Hck kinase. 220,000 compounds, 0.68% hits. AID 463187. Recombinant Hck-YEEI plus Nef, Z-Lyte FRET kinase assay. inhibition, % at 20 µM. P08631;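 active = Hck-Nef kinase inhibition above about 50%, limit read from the data; inactive = inhibition below that limit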;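 note: 0% = DMSO with Hck plus Nef and 100% = Hck alone without Nef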
RanGTP-Imp inh: inhibitors of RanGTP-importin-beta interaction, primary screen, biochemical, FRET, CFP-Ran, YFP-importin-beta, homogeneous; AID 2216; cell-free CFP-Ran/YFP-importin-beta FRET ratio; inhibition, % (concentration not given with the values); 300,000 compounds, 1.1% hits;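 active = more than half of the replicate wells show a fall in the fluorescence ratio signal beyond about 16%, limit read from the data, passing the limit was not always enough; inconclusive = exactly half of the replicate wells pass the set limit; inactive = fewer than half of replicates pass the limit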;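 note: 0% = DMSO wells and 100% = Ran loaded with GDP instead of GTP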
Runt-CBFb FRET: inhibitors of human RUNX1 Runt domain binding to CBFb; Q01196+Q13951; Cerulean-Runt/Venus-CBFb FRET ratio 530/480, 1 h; inhibition, % at 20 µM; 220,000 compounds, 0.46% hits;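 active = inhibition over about 50% at 20 µM in the single-dose screen, limit read from the data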;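 note: 0% = DMSO wells and 100% = excess unlabeled CBFb competitor control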
Target sequence (Q01196 whole entry, looked up, the tested form may be a part): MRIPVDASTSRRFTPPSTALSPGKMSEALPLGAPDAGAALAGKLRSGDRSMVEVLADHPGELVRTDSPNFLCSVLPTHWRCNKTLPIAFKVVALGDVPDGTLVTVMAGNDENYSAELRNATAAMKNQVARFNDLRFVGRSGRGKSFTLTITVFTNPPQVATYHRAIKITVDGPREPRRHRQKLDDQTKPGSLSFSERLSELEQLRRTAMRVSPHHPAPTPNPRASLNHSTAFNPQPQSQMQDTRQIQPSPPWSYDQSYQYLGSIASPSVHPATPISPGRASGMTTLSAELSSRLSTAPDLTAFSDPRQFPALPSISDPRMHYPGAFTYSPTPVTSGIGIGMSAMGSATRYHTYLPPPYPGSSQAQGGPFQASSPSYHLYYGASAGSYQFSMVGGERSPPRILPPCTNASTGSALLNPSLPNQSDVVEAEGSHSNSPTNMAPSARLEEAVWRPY
Target sequence (Q13951 whole entry, looked up, the tested form may be a part): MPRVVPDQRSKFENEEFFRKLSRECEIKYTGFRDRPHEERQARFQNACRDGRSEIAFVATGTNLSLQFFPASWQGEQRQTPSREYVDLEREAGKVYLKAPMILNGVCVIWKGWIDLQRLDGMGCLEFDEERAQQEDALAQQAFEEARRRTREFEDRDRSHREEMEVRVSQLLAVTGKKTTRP
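Buffer or medium: Tris pH 7.5 buffer with BSA. Assay system: Cerulean-labeled Runt domain protein. Amount: each fluorescent fusion protein 100 nM. Read-out basis: loss of energy transfer signal. Incubation: 1 h compound exposure, room temperature. Probe or stimulus: Venus-CBFb binding partner, 100 nM. Detection: FRET, excitation 422 nm, emission at 530 and 480 nm.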
Tb hexokinase: blocks Trypanosoma brucei hexokinase 1 activity; 220,000 compounds, 0.11% hits; inhibition, % at 10 µM; recombinant TbHK1, G6PDH-coupled NADH A340;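 active = inhibition of 50% or more in the single-dose primary screen; inactive = inhibition below 50%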
Runt-SMMHC FRET: Runt domain-CBFb-SMMHC interaction inhibition. Q01196+Q13951. Cerulean-Runt/Venus-CBFb-SMMHC FRET ratio 530/480, 1 h. inhibition, % at 20 µM. 220,000 compounds, 0.74% hits. AID 1434;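 active = mean inhibition across duplicate retests at 20 µM reaching about 50%, limit read from the data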;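 note: 0% = DMSO wells and 100% = wells with excess untagged CBFb-SMMHC; inhibitors lower the FRET ratio by blocking Runt binding to CBFb-SMMHC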
Starred values were filed as active, the others as inactive; u = inconclusive; x = no result shown.

SMILES | Hck-Nef inh | RanGTP-Imp inh | Runt-CBFb FRET | Tb hexokinase | Runt-SMMHC FRET
CCN1C(=O)[C@H]2[C@@H](c3ccc(-c4ccc(OC)cc4)cc3)N3CCC[C@@]3(C(=O)OC)[C@H]2C1=O | x | 3.0 | x | x | x
C[N+]1(CC(=O)NNc2c3ccccc3nc3ccccc23)CCOCC1 | 18.2 | 2.4 | 3.7 | -6.9 | 14.2
NC(=O)c1sc2nc3c(c(-c4ccco4)c2c1N)CCCC3 | 1.1 | 0.6 | 7.8 | -9.0 | -23.3
O=[N+]([O-])c1ccc2oc(C(O)c3cccc(Cl)c3)cc2c1 (stereo not drawn) | x | -0.2 | x | x | x
Cc1ccc(S(=O)(=O)Oc2ccc(C3C4=C(CCCC4=O)N(CCC(=O)O)C4=C3C(=O)CCC4)cc2Cl)cc1 | 31.8 | 128.5* | 4.9 | 0.8 | x
O=C(c1ccc([N+](=O)[O-])cc1)c1cc2ccc(O)cc2oc1=O | x | 2.2 | x | x | x
CCCCn1c(-c2cccs2)nc2nc3ccccc3nc21 | 19.6 | 2.8 | 18.9 | -6.1 | 157.8*
O=C(CCNS(=O)(=O)c1ccc(Br)cc1)NCCc1ccc(Cl)cc1 | x | 3.5 | x | x | x
NS(=O)(=O)c1ccc(NC(=S)N2CCN(c3ccccc3Cl)CC2)cc1 | 0.5 | 2.9 | 1.0 | -0.8 | 3.9
N#Cc1c2ccc(O)cc2n2ccccc12 | -78.7 | 19.2* | 20.3 | 2.7 | 86.3*
C/C(=N/OCO/N=C(/C)c1ccc(F)cc1)c1ccc(F)cc1 | 0.5 | 0.1 | -2.5 | -1.5 | -1.3
COc1ccc(S(=O)(=O)N(C)C)cc1NC(=O)CCCSc1ccccc1 | x | -4.4 | x | x | x
O=C1NC(=S)N/C1=C/c1ccc2ccccc2c1 | x | 25.8* | x | x | x
COCCN1C=C(C(=O)OC)C(c2ccc3c(c2)OCO3)C(C(=O)OC)=C1 | 33.4 | -1.2 | 8.6 | -12.7 | 23.5
Cc1ccc(Cn2c(=N)c(C#N)cc3c(=O)n4cccc(C)c4nc32)cc1 | 20.7 | 62.6* | x | 2.6 | x
CCSc1sccc1C1C(C#N)=C(N)N(c2cccnc2)C2=C1C(=O)CCC2 (stereo not drawn) | 0.1 | u | 44.6 | -12.5 | 66.2*
CN1CCN(c2nc3ccccc3nc2C(C#N)C(=O)OC2CCCCC2)CC1 (stereo not drawn) | -4.0 | 15.2* | 0.0 | 0.7 | 1.5
CC(CCc1ccccc1)NC(=O)COC(=O)C12CC3CC(CC(Br)(C3)C1)C2 (stereo not drawn) | -0.3 | -2.1 | -2.5 | 2.1 | -3.7
O=c1/c(=C/c2ccc(O)c([N+](=O)[O-])c2)sc2nc3ccccc3n12 | 36.3 | x | -0.9 | 78.1* | 1.9
CCOc1ccc(-c2cc(CCCC(=O)Nc3cccc(OC)c3)no2)cc1 | -2.7 | 26.6* | -1.5 | -3.3 | -1.9
COc1cccc(CN2CC(C(=O)NCCCn3cccn3)CCC2=O)c1 (stereo not drawn) | x | 0.9 | x | x | x
c1ccc(Oc2c3ccccc3nc3ccccc23)cc1 | 41.5 | 8.6 | 33.8 | -3.5 | 74.3*
Cc1cc(/C=c2\sc3nc4ccccc4n3c2=O)c(C)n1-c1ccc(C(=O)O)cc1 | -2.0 | u | 18.4 | 9.7 | 38.1
COc1ccccc1/C=C/c1nc2ccc(OC(C)=O)cc2c(=O)o1 | x | 1.3 | x | x | x
CCOc1ccc(CCNC(=O)COC(=O)c2cc([N+](=O)[O-])ccc2N2CCOCC2)cc1OCC | x | 3.1 | x | x | x
SMILES | Hck-Nef inh | RanGTP-Imp inh | Runt-CBFb FRET | Tb hexokinase | Runt-SMMHC FRET
Cc1ccc(NC(=O)CN2C(=O)S/C(=C\c3ccc(-c4cccc(C(=O)O)c4C)o3)C2=O)cc1 | 2.8 | 41.7* | 25.0 | 19.0 | -10.2
CC1C2=C(CC(C)(C)CC2=O)NC2=C1C(=O)CC(C)(C)C2 | 39.0 | 135.7* | 20.9 | -4.9 | 85.9*
CC(C)(C)NC(=O)COc1coc(CN2CCN(Cc3ccccc3)CC2)cc1=O | x | 1.0 | x | x | x
CCCn1c(=N)c(C(=O)NCC2CCCO2)cc2c(=O)n3cccc(C)c3nc21 (stereo not drawn) | 191.8* | 183.6* | 11.5 | -7.5 | 37.9
COc1ccc(C2(C)NC(=O)N(CC(=O)Nc3ccc(Br)c(C)c3)C2=O)cc1OC (stereo not drawn) | x | 21.3* | x | x | x
CC1=C(C#N)C(=O)N(C2CCS(=O)(=O)C2)C(=O)/C1=C\c1ccco1 (stereo not drawn) | 99.8* | -3.0 | 11.9 | -8.7 | -143.7
COc1ccc(Cn2c(O)c(/C=N/NC(=O)c3cccnc3)c3ccccc3c2=O)cc1 | -11.7 | 9.5 | 20.6 | -0.6 | 86.0*
Oc1c(CN2CCOCC2)cc(-c2ccccc2)cc1CN1CCOCC1 | 1.6 | -6.6 | -1.8 | 2.1 | 0.4
C/C(=N\NC(=O)c1ccncc1)c1cc2ccccc2oc1=O | 2.9 | 5.2 | -0.6 | -14.2 | -2.1
CCOc1cc(C(C(=O)NCC2CCCO2)N(C(=O)Cn2nnc3ccccc32)c2ccccc2OC)ccc1O (stereo not drawn) | x | 2.6 | x | x | x
COc1ccc(N(CC(=O)NCCSCc2cccc(Cl)c2)S(C)(=O)=O)cc1Cl | x | -1.9 | x | x | x
CC(C)(Oc1ccc(Cl)cc1)C(=O)NCC(c1ccco1)N1CCCCC1 (stereo not drawn) | x | 1.5 | x | x | x
COc1ccc(Nc2c3ccccc3nc3ccccc23)cc1 | x | 66.7* | x | x | x
CCN(CC)CCN1C2=C(C(=O)CC(C)(C)C2)C(c2cccc(F)c2)C2=C1CC(C)(C)CC2=O | 37.3 | 95.9* | 83.1* | -4.9 | 86.3*
CCCCCCc1cc2cc(S(=O)(=O)c3ccc(Cl)cc3)c(=O)oc2cc1O | 109.5* | 166.5* | 5.5 | 8.2 | 80.8*
COc1ccc2oc(C(=O)NCCN3CCOCC3)c(C)c2c1OC | x | 1.8 | x | x | x
O=C1OCc2cccc([N+](=O)[O-])c21 | 0.1 | -4.6 | 0.7 | -2.4 | 4.9
CCCOC(=O)c1ccc(NC(=O)c2c(Cl)ccc(Cl)c2OC)cc1 | 0.6 | 30.6* | 2.4 | -8.5 | 5.9
COc1ccc(CCNC(=O)c2cc3c(=O)n4ccccc4nc3n(Cc3ccco3)c2=N)cc1OC | x | 13.2 | x | x | x
CCC(C)n1c(NC(=O)c2ccccc2)c(C#N)c2nc3ccccc3nc21 (stereo not drawn) | 11.6 | 20.7* | 15.6 | -8.9 | 65.7*
O=C(CN1CCN(c2ccc(O)cc2)CC1)Nc1cc(S(=O)(=O)N2CCCCC2)ccc1Cl | 61.1* | 1.9 | 9.7 | -5.6 | 7.7
COC(=O)c1ccc(NC(=O)C(=O)N2CCN(C(=S)Nc3cccc(C)c3C)CC2)cc1 | 0.5 | u | -2.2 | 15.1 | 5.3
COc1cccc(C2C(C#N)=C(C)NC3=C2C(=O)CC(C)(C)C3)c1 (stereo not drawn) | 17.8 | 1.8 | 16.6 | -7.7 | 55.0*
CCOC(=O)N1CCN(S(=O)(=O)c2ccc(C(=O)Nc3sc4c(c3C(N)=O)CCN(CC)C4)cc2)CC1 | x | 43.0* | x | x | x
Cc1ccc(C(=O)NCC(=O)OCCCOC(=O)CNC(=O)c2ccc(C)cc2)cc1 | x | 0.3 | x | x | x
SMILES | Hck-Nef inh | RanGTP-Imp inh | Runt-CBFb FRET | Tb hexokinase | Runt-SMMHC FRET
Cc1ccc(C)c(NC(=O)CN(C)C(=O)c2ccc3[nH]c4c(c3c2)CC(C)CC4)c1 (stereo not drawn) | x | 25.8* | x | x | x
Cc1csc(SCC(=O)O)n1 | 2.6 | 1.6 | 114.2* | 16.4 | 8.9
COc1ccccc1NC(=O)c1cc2ccc(O)cc2o/c1=N\O | 5.9 | 134.8* | 95.2* | -2.2 | 81.2*
COc1ccc(/C(C)=N/NC(=O)CNC(=O)/C=C\c2ccccc2OC)c(OC)c1 | x | 2.4 | x | x | x
CNc1ccc([N+](=O)[O-])cc1-c1nc2ccccc2[nH]c1=O | 28.3 | 5.1 | -5.3 | -21.5 | -0.9
CCc1ccc(C2=CC(c3cc(Br)ccc3F)n3ncnc3N2)cc1 (stereo not drawn) | -0.5 | x | -1.1 | -5.8 | 75.1*
CCCN1CCc2c(sc(NC(=O)Cc3ccc(F)cc3)c2C(N)=O)C1 | x | 133.3* | x | x | x
CCCCCCc1cc2cc(S(=O)(=O)c3ccc(C)cc3)c(=O)oc2cc1O | 80.3* | 162.6* | 5.5 | -12.4 | 80.8
